Data from ChEMBL document CHEMBL1649280, “Activity of the novel peptide arminin against multiresistant human pathogens shows the considerable potential of phylogenetically ancient organisms as drug sources” (Antimicrob Agents Chemother, 2009).
Calls of active or inactive are those of the source. The calls are words filed in the database; no cut-off is given here.

How the values were obtained:
Staphylococcus aureus [1] = assay: Antibacterial activity against Staphylococcus aureus ATCC 12600 by microdilution susceptibility assay in presence of 75 mM of sodium chloride; type: functional
Outline: (§1)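 Microdilution susceptibility assay in 10 mM sodium phosphate buffer, pH 7.4, with NaCl at 0, 75, 150 or 200 mM. Activity is expressed relative to the activity in buffer without NaCl, which is set to 1. Values are means with standard deviations of two independent experiments, each run in duplicate.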

Staphylococcus aureus [2] = assay: Antibacterial activity against methicillin-resistant Staphylococcus aureus after 2 hrs
Priestia megaterium [3] = assay: Antibacterial activity against Bacillus megaterium ATCC 14581 by microdilution susceptibility assay in presence of 200 mM of sodium chloride; type: functional, organism-based
Outline: (§2)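 Microdilution susceptibility assay in 10 mM sodium phosphate pH 7.4 with 0, 75, 150 or 200 mM NaCl. Activity relative to 0 mM NaCl (set to 1). Mean with standard deviation of two independent experiments, each in duplicate.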

Klebsiella pneumoniae [4] = assay: Antibacterial activity against vancomycin-resistant ESBL-producing Klebsiella pneumoniae GF1 after 2 hrs; type: functional
[5] = Toxicity in human RBC assessed as hemolysis at 250 uM after 1 hr; type: cell-based; conditions: erythrocyte
Outline: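 Human red blood cells were exposed to peptide serially diluted twofold from 250 μM in 50 mM sodium phosphate-150 mM NaCl, pH 7.4, for 1 h. Distilled water gave maximal lysis; buffer with peptide solvent gave spontaneous lysis. Absorbance of diluted supernatants was read at 405 nm. Values are means of two independent experiments, each in duplicate.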

Escherichia coli [6] = assay: Antibacterial activity against Escherichia coli DH5alpha after 2 hrs; type: functional, DH5[alpha]
Enterococcus faecium [7] = assay: Antibacterial activity against vancomycin-resistant Enterococcus faecium 356 after 2 hrs
Staphylococcus aureus [8] = assay: Antibacterial activity against methicillin-resistant Staphylococcus aureus ATCC 43300 after 2 hrs; type: functional
Staphylococcus aureus [9] = assay: Antibacterial activity against Staphylococcus aureus ATCC 12600 assessed as destruction and detachment of peripheral cell wall at 410 uM after 1.5 hrs by transmission electron microscopy; type: functional, organism-based
Outline: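 S. aureus grown to OD₆₀₀ 0.1, washed twice in 10 mM sodium phosphate pH 7.4 with 1% tryptic soy broth, concentrated to OD₆₀₀ 3.0 (~10⁸ bacteria/ml). Incubated with peptide at 41 or 410 μM for 1.5 h at 37°C with rocking; solvent-only control. CFU plated as growth check. Rest fixed 2 h 1:1 with 10% glutaraldehyde, examined by transmission electron microscopy.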

Priestia megaterium [10] = assay: Antibacterial activity against Bacillus megaterium ATCC 14581 after 2 hrs; type: functional
Staphylococcus aureus [11] = assay: Antibacterial activity against Staphylococcus aureus ATCC 12600 after 2 hrs; type: functional
Staphylococcus aureus [12] = assay: Antibacterial activity against Staphylococcus aureus ATCC 12600 by microdilution susceptibility assay in presence of 200 mM of sodium chloride; type: functional, organism-based; outline: as §2
Klebsiella pneumoniae [13] = assay: Antibacterial activity against vancomycin-resistant ESBL-producing Klebsiella pneumoniae ATCC 700603 after 2 hrs; type: functional
Enterococcus faecium [14] = assay: Antibacterial activity against vancomycin-resistant Enterococcus faecium G70 after 2 hrs
Priestia megaterium [15] = assay: Antibacterial activity against Bacillus megaterium ATCC 14581 by microdilution susceptibility assay in presence of 75 mM of sodium chloride; type: functional; outline: as §1
Escherichia coli [16] = assay: Antibacterial activity against vancomycin-resistant ESBL-producing Escherichia coli E9 after 2 hrs; type: functional
Enterococcus faecium [17] = assay: Antibacterial activity against vancomycin-resistant Enterococcus faecium 354 after 2 hrs
Enterococcus faecalis = assay: Antibacterial activity against vancomycin-resistant Enterococcus faecalis ATCC 51299 after 2 hrs; type: functional
Klebsiella pneumoniae [18] = assay: Antibacterial activity against vancomycin-resistant ESBL-producing Klebsiella pneumoniae GF7 after 2 hrs; type: functional
Enterococcus faecium [19] = assay: Antibacterial activity against vancomycin-resistant Enterococcus faecium G71 after 2 hrs
Staphylococcus aureus [20] = assay: Antibacterial activity against methicillin-resistant Staphylococcus aureus ATCC 33393 after 2 hrs; type: functional
Staphylococcus aureus [21] = assay: Antibacterial activity against methicillin-resistant Staphylococcus aureus 344 after 2 hrs; type: functional
Escherichia coli [22] = assay: Antibacterial activity against vancomycin-resistant ESBL-producing Escherichia coli E4 after 2 hrs; type: functional
Escherichia coli [23] = assay: Antibacterial activity against Escherichia coli DH5alpha by microdilution susceptibility assay in presence of 200 mM of sodium chloride; type: functional, organism-based; conditions: DH5[alpha]; outline: as §2
Escherichia coli [24] = assay: Antibacterial activity against Escherichia coli DH5alpha by microdilution susceptibility assay in presence of 75 mM of sodium chloride; type: functional, DH5[alpha]; outline: as §1
Staphylococcus aureus [25] = assay: Antibacterial activity against methicillin-resistant Staphylococcus aureus 358 after 2 hrs; type: functional

## H-KPWRFRRAIRRVRWRKVAPYIPFVVKTVGKK-OH
Staphylococcus aureus [1]
  fold change (FC): 4
Staphylococcus aureus [2]
  LD90: 0.2 µM
Staphylococcus aureus [2]; Staphylococcus aureus, 2 h
  MBC: 0.8 µM
Priestia megaterium [3]
  Activity: Active
Klebsiella pneumoniae [4]
  LD90: 0.2 µM
Klebsiella pneumoniae [4]; Klebsiella pneumoniae, GF1, 2 h
  MBC: 0.4 µM
[5]
  Activity: Non-toxic
Escherichia coli [6]
  LD90: 0.1 µM
Escherichia coli [6]; Escherichia coli, DH5[alpha], 2 h
  MBC: 0.2 µM
Enterococcus faecium [7]
  LD90: 0.2 µM
Enterococcus faecium [7]; Enterococcus faecium, 356, 2 h
  MBC: 0.8 µM
Staphylococcus aureus [8]
  LD90: 0.2 µM
Staphylococcus aureus [8]; Staphylococcus aureus, ATCC 43300, 2 h
  MBC: 0.4 µM
Staphylococcus aureus [9]
  Activity: Active
Priestia megaterium [10]
  LD90: 0.01 µM
Priestia megaterium [10]; Priestia megaterium, ATCC 14581, 2 h
  MBC: 0.1 µM
Staphylococcus aureus [11]
  LD90: 0.05 µM
Staphylococcus aureus [11]; Staphylococcus aureus, ATCC 12600, 2 h
  MBC: 0.4 µM
Staphylococcus aureus [12]
  Activity: Active
Klebsiella pneumoniae [13]
  LD90: 0.2 µM
Klebsiella pneumoniae [13]; Klebsiella pneumoniae, ATCC 700603, 2 h
  MBC: 0.8 µM
Enterococcus faecium [14]
  LD90: 0.2 µM
Enterococcus faecium [14]; Enterococcus faecium, G70, 2 h
  MBC: 0.4 µM
Priestia megaterium [15]
  fold change (FC): 4
Escherichia coli [16]
  LD90: 0.05 µM
Escherichia coli [16]; Escherichia coli, E9, 2 h
  MBC: 0.2 µM
Enterococcus faecium [17]
  LD90: 0.2 µM
Enterococcus faecium [17]; Enterococcus faecium, 354, 2 h
  MBC: 0.4 µM
Enterococcus faecalis
  LD90: 0.8 µM
Enterococcus faecalis; Enterococcus faecalis, ATCC 51299, 2 h
  MBC: 1.6 µM
Klebsiella pneumoniae [18]
  LD90: 0.2 µM
Klebsiella pneumoniae [18]; Klebsiella pneumoniae, GF7, 2 h
  MBC: 0.4 µM
Enterococcus faecium [19]
  LD90: 0.2 µM
Enterococcus faecium [19]; Enterococcus faecium, G71, 2 h
  MBC: 0.4 µM
Staphylococcus aureus [20]
  LD90: 0.2 µM
Staphylococcus aureus [20]; Staphylococcus aureus, ATCC 33393, 2 h
  MBC: 0.4 µM
Staphylococcus aureus [21]
  LD90: 0.2 µM
Staphylococcus aureus [21]; Staphylococcus aureus, 344, 2 h
  MBC: 0.8 µM
Escherichia coli [22]
  LD90: 0.1 µM
Escherichia coli [22]; Escherichia coli, E4, 2 h
  MBC: 0.4 µM
Escherichia coli [23]
  Activity: Active
Escherichia coli [24]
  fold change (FC): 2
Staphylococcus aureus [25]
  LD90: 0.2 µM
Staphylococcus aureus [25]; Staphylococcus aureus, 358, 2 h
  MBC: 0.4 µM
